# Screening results: PubChem BioAssay, several laboratories
# Shown is part of a subset that was picked to be rich in hits.
# CHOP UPR activ = apoptotic UPR (CHOP) activation; CHO-CHOP luciferase reporter, luminescence; percent of tunicamycin response over DMSO baseline; activation, % at 10 µM; hit rate 0.34% among 330,000; AID 449763;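 active = at 10 µM dose, activation of 40% or more, normalized to positive control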;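 also: 100% = tunicamycin at 10 µg/mL and 0% = DMSO alone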
#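 Test system: CHO-CHOP cells, stable luciferase reporter of PERK-eIF2a-CHOP signalling | Quantity: 500 CHO-CHOP cells per well | Buffer or medium: F12 plus 10% serum | Compound dosing: 10 µM single point, 0.5% DMSO | Schedule: 6 h compound treatment, 37 °C | Signal: Luciferase luminescence | Control set: Tunicamycin high control, DMSO low control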
# PvdQ inh = blocks Pseudomonas aeruginosa PvdQ acylase activity | hit rate 0.063% among 340,000 | purified PvdQ acylase, fluorescence plate reader | inhibition, % at 10 µM; in the data active = inhibition above about 30%, passing the limit was not always enough;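 also: 0% = vehicle neutral wells and 100% = reference inhibitor wells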
# UPR XBP1 act = activators of adaptive arm of unfolded protein response (XBP1); activation, % at 20 µM; AID 463104; CHO-XBP1 luciferase reporter, IRE1-XBP1 UPR activation, luminescence; percent of tunicamycin response, DMSO as zero; hit rate 0.33% among 330,000;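 active = versus positive control, 20 µM dose yields 30% or more activation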;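 also: 100% = tunicamycin at 10 µg/mL and 0% = DMSO only wells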
#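 Test system: CHO-XBP1 luciferase reporter cells | Buffer or medium: Serum-containing F12 medium, 10% FBS | Schedule: 6 h compound exposure at 37 °C, 5% CO2 | Detection: Steady-Glo luciferase glow luminescence, 10 min after reagent addition | Read-out basis: Activation, % of tunicamycin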
# CHOP inh = blocks CHOP induction under ER stress; CHO-K1 CHOP-promoter luciferase, tunicamycin-induced, 15-18 h; inhibition, % at 10 µM; hit rate 3.8% among 220,000;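 active = compounds that reduced the stress-induced luciferase reporter signal by more than about 70% of percent inhibition, limit read from the data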;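 also: 0% = tunicamycin plus vehicle and 100% = wells without tunicamycin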
# CHOP inh conf = confirmation of CHOP induction inhibitors | shares compounds with CHOP inh | hit rate 45% among 2,100 | CHO-CHOP promoter luciferase reporter, tunicamycin-induced, luminescence | inhibition, % at 10 µM;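 active = mean of three repeat readings of reporter signal inhibition above a set limit, cut at about 70% in these data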;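 also: 0% = tunicamycin plus vehicle and 100% = wells lacking tunicamycin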
# An asterisk follows results filed as active; . = not tested or not shown.
SMILES,CHOP UPR activ,PvdQ inh,UPR XBP1 act,CHOP inh,CHOP inh conf
COc1cccc(NC(=O)C2CCCN(S(=O)(=O)c3cccc4nsnc34)C2)c1 (centres undefined),-1,-6,-2,68,.
O=C(Nc1cccc(-c2nc3ccccc3[nH]2)c1)c1cccc(NC(=O)c2ccco2)c1,8,-10,-2,107*,-20
Cc1cccc(NC2=C/C(=N/S(=O)(=O)c3cccs3)c3ccccc3C2=O)c1,.,12,.,106*,114*
Cc1cc(NC(=O)c2sc(Nc3ccc(F)c(Cl)c3)nc2N)no1,2,-16,0,100*,-32
O=S(=O)(c1ccc(=S)[nH]c1)N1CCN(Cc2ccccc2)CC1,1,-1,-4,.,.
CC(=O)OCCCNc1cc(Sc2nc3ccccc3s2)c2nonc2c1[N+](=O)[O-],-10,5,-6,109*,13
Cc1cc(Br)ccc1S(=O)(=O)n1ccnc1C,-1,-11,-2,18,.
CS(=O)(=O)c1nc(-c2cccs2)cc(C(F)(F)F)n1,-10,.,-7,111*,120*
CCCNC(=O)NC(=O)CSc1cccc(C(F)(F)F)c1,0,-5,-3,2,.
CC(=O)Nc1ccc(S(=O)(=O)C(C#N)c2nc3ccccc3nc2NCCCO)cc1 (centres undefined),0,2,2,12,.
Cc1nc(N2CCN(c3ccccc3)CC2)[nH]c(=O)c1Cc1cccc2ccccc12,6,.,17,97*,-4
CCN(CC)c1ccc2cc(C(C)=O)c(=O)oc2c1,3,-2,1,-16,.
Cc1cc(=O)n2c3c(sc2n1)C(=O)N(Cc1ccccc1)C3=O,1,.,-5,105*,-20
CN(CCOc1ccc(C[C@H](Nc2ccccc2C(=O)c2ccccc2)C(=O)O)cc1)c1ccccn1,.,.,.,7,.
CCOc1cc2[nH]c(=S)n(C3CC3)c(=O)c2cc1OCC,2,-12,-2,-18,.
Cc1ccc(C2CC2c2n[nH]c(=S)n2-c2ccc(Cl)cc2)cc1 (centres undefined),-1,-13,0,106*,-2
CCc1cc(C)cc(OCCOc2ccccc2/C=N/NC(C)=O)c1,3,2,-6,.,.
Cc1ccccc1C(=O)O/N=C(\N)c1ccccc1,-9,-1,-11,.,.
Cn1c(-c2ccccc2)cc(=O)c2ccccc21,1,-3,1,8,.
CCOC(=O)N1CCC(n2c(=S)[nH]c3cc(OCC)c(OCC)cc3c2=O)CC1,16,-17,24,101*,98*
CCCOC(=O)c1ccc(Oc2cn[nH]c2-c2ccc(OC)cc2O)cc1,-3,-9,-6,106*,116*
CC(=O)N(c1ccccc1)C1CCCC1,1,-3,-1,18,.
COc1cccc(-n2nc(C#N)c(Cl)cc2=O)c1,3,-14,-8,107*,-77
OCC1(Cc2cccc(Cl)c2)CCCN(Cc2ccc(F)c(F)c2)C1 (centres undefined),-1,-17,1,.,.
Nc1nc(Br)c2c(F)cccc2c1-c1ccccc1,1,-11,3,65,.
SMILES,CHOP UPR activ,PvdQ inh,UPR XBP1 act,CHOP inh,CHOP inh conf
O=C(c1ccc(COc2ccc3ccccc3c2)o1)N1N=C(C(F)F)CC1(O)C(F)F (centres undefined),-1,-2,-1,111*,56
COc1cc(/C=N/NC(=O)c2cccc([N+](=O)[O-])c2)ccc1OCc1ccccc1,4,-1,5,-5,.
COC(=O)CN1C(=S)N(Cc2ccccc2)C(=O)C1CC(=O)Nc1ccc(Br)cc1 (centres undefined),0,-13,-2,102*,98*
O=C(N/N=C/C=C\c1ccccc1[N+](=O)[O-])c1cc(-c2ccc3ccccc3c2)n[nH]1,.,23,.,106*,-34
COc1ccccc1NC(=O)CSc1nc2ccccc2nc1N1CC(C)OC(C)C1 (centres undefined),-1,-8,0,.,.
COc1ccc(OC)c(/C(O)=C/C(=O)C(=O)Nc2cc(C)cc(C)c2)c1,-1,-3,0,105*,-11
CC(C)Cn1cnc2c(c(-c3ccccc3)c(-c3ccccc3)n2Cc2ccco2)c1=N,3,-8,4,48,.
CCOC(=O)N1CCN(C(=S)NCCOC)CC1,0,-17,-3,-5,.
C=CCC(CC=C)(NC(=O)c1ccccc1C(=O)O)c1ccccc1,1,-14,-3,2,.
Cc1cc(/C=C2\C(=O)NN(c3ccccc3)C2=O)c(C)n1-c1ccccc1O,5,-8,2,96*,15
c1ccc(-c2nnnn2-c2ccccc2)cc1,0,-24,2,.,.
CC(Oc1ccccc1)C(=O)N=Nc1c(O)[nH]c2ccc(Br)cc12 (centres undefined),0,24,-3,101*,-4
CC(C)(C)OC(=O)N1CCC(CC2CC(c3ccc(Cl)cc3)=NO2)(C(=O)NCC2CCCCC2)CC1 (centres undefined),5,4,3,.,.
COc1cccc(Nc2ncnc3c2cnn3-c2cccc(C)c2)c1,4,-7,4,105*,130*
Cc1n[nH]c(=S)n1/N=C/c1ccccc1OCc1ccc(Cl)cc1Cl,2,-11,16,102*,3
CCC(C)n1c(=S)[nH]c2ccccc2c1=O (centres undefined),-3,8,-1,14,.
N#Cc1c(N)nc(SCC(=O)C23CC4CC(CC(C4)C2)C3)c(C#N)c1-c1ccc(Cl)cc1,1,-18,0,101*,83*
O=C(N/N=C/c1c[nH]c2ccccc12)C1CC1(c1ccccc1)c1ccccc1 (centres undefined),4,-2,-1,100*,34
Cc1ccc(O)c(-c2cc(C(=O)Nc3ccc(S(=O)(=O)N4CC(C)OC(C)C4)cc3)[nH]n2)c1 (centres undefined),0,-15,3,99*,33
C=CCOc1ccc2c(c1)C(=NO)c1cc(OCC=C)ccc1-2,2,-11,7,104*,59
CCN1/C(=C/c2ccc3cc(C)ccc3[n+]2C)Sc2ccc3sccc3c21,.,-16,.,109*,102*
CCOc1ccc(-c2n[nH]c(C)c2Oc2ccc(OC)cc2)c(O)c1,5,-4,6,108*,88*
COc1ccc(CNCCC(c2ccc(F)cc2)c2ccc(OC)cc2)cc1 (centres undefined),-1,3,-3,68,.
O=C(CSc1ccc(C(F)(F)F)cc1[N+](=O)[O-])Nc1ccccc1,0,-6,-1,97*,3
